Published values pooled from the literature.
Lines come from different studies, so protocols differ.
Target: Receptor tyrosine-protein kinase erbB-4 (ERBB4, Homo sapiens, UniProt Q15303)

SMILES	effect on	action	technique	concentration	endpoint	result
CNCc1ccccc1-c1csc([C@H](C)Nc2nc(C)nc3cc(OC)c(OC)cc23)c1	cell-free assay	–	competition with immobilised ligand	1 µM	remaining binding	100%
COc1cc(Nc2cnc(C#N)c(O[C@H](C)CN(C)C)n2)ncc1-c1cnn(C)c1	enzyme activity	inhibitor	radiometric	10 µM	remaining activity	94%
CCCS(=O)(=O)Nc1ccc(F)c(C(=O)c2c[nH]c3ncc(-c4ccc(Cl)cc4)cc23)c1F	enzyme activity	inhibitor	–	1 µM	inhibition	< 10%
Cc1cc(NC(=O)c2cccc3cc(-c4cccc5[nH]nc(N)c45)ccc23)ccc1F	enzyme activity	inhibitor	–	0.1 µM	activity vs control	102%
CN1CC(Oc2cnc(C#N)cc2-c2ccn3nc(NC(=O)C4CC4)cc3c2)C1	enzyme activity	inhibitor	–	1 µM	inhibition	-2%
Oc1cccc(-c2nc(N3CCOCC3)c3oc4ncccc4c3n2)c1	enzyme activity	inhibitor	–	10 µM	remaining activity	114%
COc1cc2c(N3CCN(C(=O)Nc4ccc(OC(C)C)cc4)CC3)ncnc2cc1OCCCN1CCCCC1	cell-free assay	–	–	0.5 µM	remaining signal	97.3%
CC(C)(C)c1nc2c(s1)c1nc(N)ncc1c1ccc(NS(=O)(=O)c3c(F)cccc3F)c(F)c12	enzyme activity	inhibitor	radiometric	1 µM	remaining activity	80%
O=C(Nc1nccs1)C(c1cc(F)ccc1O)N1Cc2ccccc2C1=O (stereo not drawn)	enzyme activity	inhibitor	–	1 µM	inhibition	16%
CO[C@@H](C)c1c(Nc2ccc([C@H](N(C)C(=O)C3CCS(=O)(=O)CC3)C(F)(F)F)cc2)cnc2cc(Cl)nn12	cell-free assay	–	competition with immobilised ligand	1 µM	remaining binding	84%
O=C1Nc2ccc(Cl)cc2C1=Cc1cc(Cl)c(O)c(Cl)c1	cell-free assay	–	–	0.5 µM	remaining signal	94.2%
CC/C(=N\NC(=O)NCc1cccc(O)c1)c1ccc(O)c(C)c1O	enzyme activity	inhibitor	–	0.1 µM	inhibition	9.9%
Cc1ccc(Nc2nccc(N(C)c3ccc4c(C)n(C)nc4c3)n2)cc1S(N)(=O)=O	enzyme activity	inhibitor	–	10 µM	inhibition	36%
O=C(NCc1ncc(C(F)(F)F)cc1Cl)c1ccc2c(c1)C1(CCS(=O)(=O)CC1)[C@@H](C1CC1)N2S(=O)(=O)c1ccc(F)cc1	cell-free assay	–	competition with immobilised ligand	1 µM	remaining binding	72%
Cc1ccc(NC(=O)c2ccc(C)c(C(F)(F)F)c2)cc1C#Cc1nn(C2CCC(O)CC2)c2ncnc(N)c12 (stereo not drawn)	cell-free assay	–	–	10 µM	remaining signal	-3%
CCN(CC)c1ccc(C2=NNC(=O)CC2C)cc1[N+](=O)[O-] (stereo not drawn)	enzyme activity	inhibitor	–	10 µM	remaining activity	94%
COc1cc2ncnc(Nc3ccc(Oc4ccccc4)c(C)c3C)c2cc1OC	enzyme activity	inhibitor	–	1 µM	inhibition	89%
CN(C(=O)c1ccccc1)c1cc(N(C)c2ccc3c(c2)CCc2ccc(C(=O)NCCN4CCOCC4)cc2C3=O)ccc1F	cell-free assay	–	competition with immobilised ligand	1 µM	remaining binding	90%
CC(C)(O)[C@H]1CC[C@H](Nc2ccc3ncc(-c4cccc(C(F)(F)F)c4)n3n2)CC1	enzyme activity	inhibitor	–	1 µM	remaining activity	92.6%
CCCOc1ccc([C@@H]2[C@@H](C(=O)O)[C@H](c3ccc4c(c3)OCO4)CN2CC(=O)Nc2c(CC)cccc2CC)cc1	cell-free assay	–	competition with immobilised ligand	1 µM	remaining binding	100%
O=C1NC(=O)c2cc(Nc3ccc(F)cc3)c(Nc3ccc(F)cc3)cc21	cell-free assay	–	–	0.5 µM	remaining signal	99.4%
Cc1nc(N2CC[C@@H](O)C2)ncc1-c1cc(C(F)(F)F)cc2[nH]ncc12	binding	–	competition with immobilised ligand	1 µM	remaining binding	87%
Cc1ccc(NC(=O)c2ccc(CN3CCN(C)CC3)cc2)cc1Nc1nc(-c2cccnc2)cs1	cell-free assay	–	–	0.5 µM	remaining signal	93.5%
Cc1cc(C)c(-n2ccn3nc(-c4cccnc4)cc23)cc1NC(=O)c1cc(C#N)cc(S(F)(F)(F)(F)F)c1	cell-free assay	–	competition with immobilised ligand	0.1 µM	remaining binding	96.3%
O=C(CSc1nc2nccnc2c(=O)n1CCc1ccccc1)Nc1nccs1	enzyme activity	inhibitor	–	10 µM	inhibition	-4%
CNC(=O)c1cc(Oc2ccc(NC(=O)Nc3ccc(Cl)c(C(F)(F)F)c3)cc2)ccn1	enzyme activity	inhibitor	–	0.3 µM	inhibition	-7%
O=C(O)[C@H]1[C@H](Cn2nnc3ccccc3c2=O)CC[C@@H]1C(=O)c1ccc(OCCC2CCOCC2)cc1	cell-free assay	–	competition with immobilised ligand	1 µM	remaining binding	89%
